Experiments:
HCC70 [1] = assay: Cytotoxicity against human HCC70 cells assessed as growth inhibition after 96 hrs by crystal violet staining assay; format: functional; settings: HCC70, 96 h, read-out: ED50 (the source's name)
In short: (§1)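 Cells plated at 5000/well in MEM Earle's or RPMI-1640 with 10% FBS. After 24 h, medium changed to Ham's F-12 with insulin (10 µg/mL), transferrin (25 µg/mL), 1% L-glutamine, 10 ng/mL EGF and xylosides at 5–500 µM, for 96 h. Cells fixed in 0.25% glutaraldehyde and stained with 0.1% crystal violet. Lysed in 1% Triton X-100; A595 read. ED50 reported.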

[2] = Cytotoxicity against human CCD-1095SK cells assessed as growth inhibition after 96 hrs by crystal violet staining assay; format: cell-based; settings: read-out: ED50; in short: as §1
HCC70 [3] = assay: Induction of heparan sulphate synthesis in human HCC70 cells assessed as proportion of heparan sulphate of total GAGs; format: functional; parameters: concentration or dose not given beside the values
In short: (§2)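 Xyloside-primed [35S]sulfate material was pooled from Superose 6 fractions, 35–51 for HCC70 and 34–51 for CCD-1095Sk. HS was cleaved by deaminative HNO2 at pH 1.5, then the digest was re-separated by gel permeation. Radioactivity was measured by β-counting.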

[4] = Induction of heparan sulphate synthesis in human CCD-1095SK cells assessed as proportion of heparan sulphate of total GAGs; format: functional; parameters: concentration or dose not given beside the values; in short: as §2
HCC70 [5] = assay: Induction of glycosaminoglycan synthesis in human HCC70 cells assessed as [35S]sulfate incorporation at 100 uM after 24 hrs by bata counting analysis relative to untreated control
[6] = Induction of glycosaminoglycan synthesis in human CCD-1095SK cells assessed as [35S]sulfate incorporation at 100 uM after 24 hrs by bata counting analysis relative to untreated control

SMILES	EC50 (HCC70 [1])	GI50 at 96 h [2]	Activity (HCC70 [3])	Activity [4]	fold change (FC) (HCC70 [5])	fold change (FC) [6]
O[C@@H]1[C@@H](O)[C@H](Oc2ccc3ccccc3c2)OC[C@H]1O	243 µM	152 µM	9%	3%	16	24
Oc1ccc2cc(OCCO[C@@H]3OC[C@@H](O)[C@H](O)[C@H]3O)ccc2c1	178 µM	280 µM	34%	26%	29	90
O[C@@H]1[C@@H](O)[C@H](OCCOCCOCCOc2ccc3ccccc3c2)OC[C@H]1O	87 µM	70 µM	15%	20%	21	74
O[C@@H]1[C@@H](O)[C@H](OCc2ccc3ccccc3c2)OC[C@H]1O	267 µM	298 µM	14%	7%	31	55
Oc1ccc2cc(O[C@@H]3OC[C@@H](O)[C@H](O)[C@H]3O)ccc2c1	7 µM	258 µM	28%	6%	37	74
Oc1ccc2cc(CO[C@@H]3OC[C@@H](O)[C@H](O)[C@H]3O)ccc2c1	282 µM	223 µM	14%	7%	42	98
O[C@@H]1[C@@H](O)[C@H](OCCOCCOc2ccc3ccccc3c2)OC[C@H]1O	129 µM	150 µM	5%	2%	29	80
O[C@@H]1[C@@H](O)[C@H](OCCOc2ccc3ccccc3c2)OC[C@H]1O	221 µM	140 µM	9%	3%	26	79

Source: ChEMBL document CHEMBL2384901, “Synthesis and biology of oligoethylene glycol linked naphthoxylosides” (Bioorg Med Chem, 2013)
